Experimental data from different studies.
Compare with care: the assays were run in different laboratories.
Target: Serine/threonine-protein kinase Nek9 (NEK9, Homo sapiens, UniProt Q8TD19)
Sequence (Q8TD19 1-979, as in one of the studies): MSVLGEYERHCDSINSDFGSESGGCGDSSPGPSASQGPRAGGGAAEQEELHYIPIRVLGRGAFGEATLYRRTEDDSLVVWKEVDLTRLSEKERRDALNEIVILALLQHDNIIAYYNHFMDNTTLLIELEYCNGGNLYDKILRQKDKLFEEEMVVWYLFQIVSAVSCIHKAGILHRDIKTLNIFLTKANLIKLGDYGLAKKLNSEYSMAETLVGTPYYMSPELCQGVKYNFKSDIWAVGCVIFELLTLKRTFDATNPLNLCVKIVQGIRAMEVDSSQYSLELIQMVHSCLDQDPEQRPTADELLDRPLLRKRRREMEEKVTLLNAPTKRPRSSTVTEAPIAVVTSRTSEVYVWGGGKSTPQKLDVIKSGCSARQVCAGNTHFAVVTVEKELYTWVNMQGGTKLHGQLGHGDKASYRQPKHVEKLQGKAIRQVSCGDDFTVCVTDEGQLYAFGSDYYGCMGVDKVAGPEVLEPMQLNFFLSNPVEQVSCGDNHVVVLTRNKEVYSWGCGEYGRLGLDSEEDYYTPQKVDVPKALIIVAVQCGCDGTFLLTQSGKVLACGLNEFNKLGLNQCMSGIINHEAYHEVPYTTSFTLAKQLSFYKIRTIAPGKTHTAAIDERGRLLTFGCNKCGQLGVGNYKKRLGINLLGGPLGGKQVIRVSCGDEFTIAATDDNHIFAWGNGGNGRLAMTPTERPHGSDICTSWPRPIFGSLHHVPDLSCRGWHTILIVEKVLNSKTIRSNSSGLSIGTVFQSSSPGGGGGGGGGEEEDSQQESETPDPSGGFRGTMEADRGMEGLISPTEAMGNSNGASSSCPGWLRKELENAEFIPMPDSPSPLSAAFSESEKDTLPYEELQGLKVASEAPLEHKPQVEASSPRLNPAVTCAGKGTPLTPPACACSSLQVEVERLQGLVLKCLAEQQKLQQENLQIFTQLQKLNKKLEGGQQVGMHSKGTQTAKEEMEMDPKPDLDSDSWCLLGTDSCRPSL

For `O=C(c1ccc(Nc2ncc(Cl)c(-c3cc4ccccc4s3)n2)cc1)N1CCC(N2CCCC2)CC1`, the remaining binding was 33% (binding, competition with immobilised ligand; 1 µM).
With `Cc1cnn2ncc(-c3ccnc(N(C)C)n3)c2c1` the remaining binding was 100% (binding; 1 µM).
With `CC(=O)Nc1c(C(C)=O)c(=O)n(C)c2nc(-c3ccc(Cl)cc3Cl)c(-c3ccc(Cl)cc3)cc12` the remaining binding was 100% (cell-free assay, competition with immobilised ligand; 1 µM).
The remaining binding of `CN(CCCC(F)(F)F)c1nccc(-c2cnn3ncccc23)n1` is reported as 100% (binding; 1 µM).
`COc1cnc(Nc2cccc(S(N)(=O)=O)c2)nc1N1CCN(c2ccccc2)C(=O)C1` gave a remaining binding of 99% (binding, competition with immobilised ligand; 1 µM).
For `Cn1nc(C(=O)NCc2ccc(C(=O)O)cc2)cc1-c1ccc2[nH]ccc2c1`, the remaining binding was 99% (cell-free assay, competition with immobilised ligand; 0.1 µM).
`CN(C)c1nccc(-c2cnn3ncccc23)n1` gave a remaining binding of 100% (binding; 1 µM).
With `CCN1CCN(Cc2ccc(C(=O)Nc3ccc(C)c(Oc4ccc5c(c4)CC(=O)N5)c3)cc2C(F)(F)F)CC1` the remaining binding was 100% (binding, competition with immobilised ligand; 1 µM).
For `COc1ccc2cc(OCC3(C(=O)O)CN(C(=O)c4ccc(F)cc4)C3)ccc2c1`, the remaining binding was 100% (cell-free assay, competition with immobilised ligand; 1 µM).
For `CN(C)c1ncc(F)c(-c2cnn3ncccc23)n1`, the remaining binding was 100% (binding; 1 µM).
With `FC(F)(F)Oc1cccc(-c2cnc3ccc(-c4ccncc4)nn23)c1` the remaining binding was 91% (cell-free assay, competition with immobilised ligand; 5 µM).
The remaining binding of `CN(C)C(=O)Cn1cc(-c2nc([C@@](C)(c3ccc(-c4cnc(N)nc4)cc3)C3CC3)no2)cn1` is reported as 95% (cell-free assay, competition with immobilised ligand; 1 µM).
The remaining binding of `CN(c1nccc(-c2cnn3ncccc23)n1)C1CC1` is reported as 100% (binding; 1 µM).
`O=C1NC(c2ccccn2)Sc2ccccc21` (stereo not shown) gave a remaining binding of 75% (cell-free assay, competition with immobilised ligand; 1 µM).
For `O=C(NCC1CCOCC1)c1n[nH]cc1NC(=O)c1c(F)cccc1F`, the remaining binding was 92% (binding, competition with immobilised ligand; 1 µM).
For `c1cnn2ncc(-c3ccnc(N4CCC45COC5)n3)c2c1`, the remaining binding was 82% (binding; 1 µM).
`O=C(c1ccc(Nc2nccc(-c3cc4ccccc4s3)n2)cc1)N1CCC(N2CCCC2)CC1` gave a remaining binding of 100% (binding, competition with immobilised ligand; 1 µM).
`Nc1ncc2c(n1)-c1c([nH]c3ccc(C#CC4CC4)cc13)CCCC2` has a remaining binding of 91% (binding, competition with immobilised ligand; 1 µM).
For `Cc1c(NC(=O)c2cc(C(N)=O)nc3cc(F)ccc23)c(C(F)(F)F)nn1Cc1ccc(C#N)cc1`, the remaining binding was 95% (cell-free assay, competition with immobilised ligand; 1 µM).
For `C[C@@H]1CCN(c2nccc(-c3cnn4ncccc34)n2)C1`, the remaining binding was 81% (binding; 1 µM).
For `Cc1c(C(=O)O)cc(-c2ccc(C3CCNCC3)cc2)c2ccc(-c3ccc(C(F)(F)F)cc3)cc12`, the remaining binding was 100% (binding, competition with immobilised ligand; 1 µM).
`O=C(c1ccc(Nc2ncc(Cl)c(-c3ccc(Cl)s3)n2)cc1)N1CCC(N2CCCC2)CC1` gave a remaining binding of 23% (binding, competition with immobilised ligand; 1 µM).
